Experiments:
[1] = In vitro cytotoxic activity, MTT assay; type: cell-based, human; settings: human, U-937 cells, Cytotoxicity LC50, U-937 cells, MTT, ±SD (n = 3)
Method in brief: (§1)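 Human U-937 macrophages in RPMI 1640/10% FBS are exposed to test compound from 200 to 0.19 µg/mL. MTT formazan is read as OD at 570 nm, with untreated cells as the viability control. Triplicate. LC50 comes from Probit linear regression of dose-response. Classes: LC50 <100 µM potentially cytotoxic, 100–<200 µM mildly cytotoxic, ≥200 µM noncytotoxic.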

[2] = system: intracellular amastigotes of L. panamensis; test: Anti-leishmanial activity, GFP flow cytometry in infected U-937 cells; type: cell-based, Leishmania panamensis; settings: for EC50: Leishmania panamensis, U-937, 72 h, read-out: Anti-leishmanial EC50; for SI (anti-leishmanial): Selectivity index = LC50 (U-937)/EC50 (L. panamensis); for Anti-leishmanial activity class: L. panamensis
Method in brief: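 L. panamensis GFP strain MHOM/CO/87/UA140 stationary promastigotes infect PMA-treated U-937 cells (3×10^5 cells/mL) at 15:1, 3 h at 34 °C, 5% CO2, then washed. At 24 h, test compound (50.0, 12.5, 3.1, 0.8 µg/mL) is added for 72 h at 37 °C. Flow cytometry at 488/525 nm over 10,000 events gives MFI, corrected with uninfected cells. Amphotericin B is the control. Triplicate, two experiments. SI = U-937 LC50/EC50.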

[3] = system: intracellular amastigotes of T. cruzi (Tulahuen strain); type: cell-based, Trypanosoma cruzi; settings: for SI (anti-trypanosomal): Selectivity index = LC50 (U-937)/EC50 (T. cruzi); for EC50: Trypanosoma cruzi, TULAHUEN, U-937, 72 h, read-out: Anti-trypanosomal EC50
Method in brief: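 T. cruzi Tulahuen (β-galactosidase-transfected) epimastigotes are grown 10 days at 26 °C. U-937 cells (2.5×10^4/100 µL, 0.16 µM PMA) are infected at 5:1 for 24 h at 37 °C, 5% CO2, RPMI/10% FBS, then washed. Six serial compound dilutions run for 72 h. CPRG 100 µM plus 0.1% NP-40 for 4 h, dark, then OD 570 nm, blank-subtracted. Benznidazole is the control. Triplicate, ≥2 experiments. SI = U-937 LC50/EC50.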

[4] = system: P. falciparum (3D7 strain); test: Anti-plasmodial activity, pLDH assay; type: cell-based, Plasmodium falciparum; settings: for EC50: Plasmodium falciparum, 3D7, 72 h, read-out: Anti-plasmodial EC50; for SI (anti-plasmodial): Selectivity index = LC50 (U-937)/EC50 (P. falciparum)
Method in brief: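 Asynchronous P. falciparum 3D7 at 0.5% parasitemia, 1% hematocrit in RPMI-1640/1% Albumax II is exposed to test compound at 100, 25, 3.125 and 0.78 µg/mL. Incubation is 72 h at 37 °C under 90% N2/5% CO2/5% O2. Freeze-thawed lysate goes into Malstat (pH 9.0) plus NBT/PES for 1 h in the dark. pLDH is read at 650 nm, blank-subtracted. Chloroquine is the control. SI = U-937 LC50/EC50.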

[5] = system: U-937 cells; test: In vitro cytotoxic activity, MTT assay; type: cell-based, human; settings: for Degree of cytotoxicity: class by LC50 scale of b21
Method in brief: as §1

Structure (SMILES) | CC50 [1] [µM] | EC50 [2] [µM] | SI (anti-leishmanial) [2] | SI (anti-trypanosomal) [3] | EC50 [3] [µM] | EC50 [4] [µM] | SI (anti-plasmodial) [4] | Anti-leishmanial activity class [2] | Degree of cytotoxicity [5] | Toxicity class ([5]; class by United Nations 2009 scale)
C[C@@H]1[C@H](O)[C@@H](C)/C=C/C=C/C=C/C=C/C=C/C=C/C=C/[C@H](O[C@@H]2O[C@H](C)[C@@H](O)[C@H](N)[C@@H]2O)C[C@@H]2O[C@](O)(C[C@@H](O)C[C@@H](O)[C@H](O)CC[C@@H](O)C[C@@H](O)CC(=O)O[C@H]1C)C[C@H](O)[C@H]2C(=O)O [Amphotericin B, reference compound] | 32.6 ± 4 | 0.3 ± 0.1 | 108.67 |  |  |  |  |  |  | 
O=C(Cn1ccnc1[N+](=O)[O-])NCc1ccccc1 [Benznidazole, reference compound] | > 200 |  |  | >13.83 | 14.5 ± 0.1 |  |  |  |  | 
O=C(/C=C/c1ccccc1)c1ccccc1 [Chalcone, reference compound] | 27.9 ± 0.5 | 15 ± 1.44 | 1.86 | 0.28 | 99.9 ± 39 | 769 ± 72 | 0.04 |  |  | 
CCN(CC)CCCC(C)Nc1ccnc2cc(Cl)ccc12 (stereo not shown) [Chloroquine, reference compound] | 155 ± 5.2 |  |  |  |  | 3.3 ± 0.4 | 46.34 |  |  | 
O=C(/C=C/c1ccccc1)c1cc2ccccc2oc1=O [Compound A1, 3-[(2E)-3-phenylprop-2-enoyl]-2H-chromen-2-one] | 6.7 ± 0.1 | 3.7 ± 0.5 | 1.82 | 0.15 | 44.1 ± 4.2 | 25.7 ± 3.5 | 0.26 | highly active (Compounds with EC50 ≤ 25 μM were considered highly active) |  | 
COc1cccc(/C=C/C(=O)c2cc3ccccc3oc2=O)c1 [Compound A2, 3-[(2E)-3-(3-methoxyphenyl)prop-2-enoyl]-2H-chromen-2-one] | 5.8 ± 0.1 | 2.5 ± 0.2 | 2.31 | 0.20 | 28.4 ± 5.7 | 23.3 ± 1.5 | 0.25 |  |  | 
COc1ccc(/C=C/C(=O)c2cc3ccccc3oc2=O)cc1 [Compound A3, 3-[(2E)-3-(4-methoxyphenyl)prop-2-enoyl]-2H-chromen-2-one] | 11.4 ± 2.3 | > 6 | <1.89 | 0.03 | 327 ± 62.4 | 38.7 ± 5.6 | 0.29 |  |  | 
Cc1cccc(/C=C/C(=O)c2cc3ccccc3oc2=O)c1 [Compound A4, 3-[(2E)-3-(3-methylphenyl)prop-2-enoyl]-2H-chromen-2-one] | 5.7 ± 0.1 | 10.7 ± 5.7 | 0.53 | 0.11 | 50 ± 5.3 | 35.3 ± 1.4 | 0.16 | highly active (Compounds with EC50 ≤ 25 μM were considered highly active) |  | 
O=C(/C=C/c1cccc(O)c1)c1cc2ccccc2oc1=O [Compound A5, 3-[(2E)-3-(3-hydroxyphenyl)prop-2-enoyl]-2H-chromen-2-one] | 5.9 ± 0.2 | 2.1 ± 0.2 | 2.85 | 0.31 | 18.7 ± 2.4 | 26.7 ± 3.6 | 0.22 |  |  | 
O=C(/C=C/c1ccc(O)cc1)c1cc2ccccc2oc1=O [Compound A6, 3-[(2E)-3-(4-hydroxyphenyl)prop-2-enoyl]-2H-chromen-2-one] | 7.5 ± 0.4 | 8.2 ± 4 | 0.91 | 0.17 | 43.2 ± 6.4 | 16.6 ± 0.9 | 0.45 |  |  | 
O=C(/C=C/c1cccc([N+](=O)[O-])c1)c1cc2ccccc2oc1=O [Compound A7, 3-[(2E)-3-(3-nitrophenyl)prop-2-enoyl]-2H-chromen-2-one] | 112 ± 10.6 | 64.7 ± 8.6 | 1.73 | 0.23 | 496 ± 62 | 17.9 ± 1.7 |  |  | mildly cytotoxic (100 ≤ LC50 < 200 μM) | 
O=C(/C=C/c1ccc([N+](=O)[O-])cc1)c1cc2ccccc2oc1=O [Compound A8, 3-[(2E)-3-(4-nitrophenyl)prop-2-enoyl]-2H-chromen-2-one] |  | 197 ± 76.9 | 3.05 | 1.91 | 314 ± 19.9 | 18.4 ± 1 |  |  |  | 
O=C(/C=C/c1ccc(Cl)cc1)c1cc2ccccc2oc1=O [Compound A9, 3-[(2E)-3-(4-chlorophenyl)prop-2-enoyl]-2H-chromen-2-one] | 43.4 ± 3.9 | 59.1 ± 12.7 | 0.73 | 0.83 | 52.1 ± 3.3 | 18.9 ± 1.5 |  |  |  | 
O=C(/C=C/c1cccc(Br)c1)c1cc2ccccc2oc1=O [Compound A10, 3-[(2E)-3-(3-bromophenyl)prop-2-enoyl]-2H-chromen-2-one] | 112 ± 8.2 | 32.8 ± 3 |  | 0.98 | 114 ± 8.5 | 19.6 ± 1.7 |  |  | mildly cytotoxic (100 ≤ LC50 < 200 μM) | moderately toxic (from 50 to 200 μM moderately toxic)
O=C(/C=C/c1ccc(Br)cc1)c1cc2ccccc2oc1=O [Compound A11, 3-[(2E)-3-(4-bromophenyl)prop-2-enoyl]-2H-chromen-2-one] | 32.1 ± 2.2 | 31.4 ± 4.2 | 1.02 | 0.72 | 44.4 ± 3.5 | 20.9 ± 1.2 | 1.54 |  |  | 
CCOc1cc(/C=C/C(=O)c2cc3ccccc3oc2=O)ccc1O [Compound A12, 3-[(2E)-3-(3-ethoxy-4-hydroxyphenyl)prop-2-enoyl]-2H-chromen-2-one] | 8.5 ± 1.6 | 6.6 ± 1.3 | 1.29 | 0.21 | 41.2 ± 1.1 | 15 ± 0.5 | 0.57 |  |  | 
O=C(/C=C/c1ccc2c(c1)OCO2)c1cc2ccccc2oc1=O [Compound A13, 3-[(2E)-3-(1,3-benzodioxol-5-yl)prop-2-enoyl]-2H-chromen-2-one] | 38 ± 3.4 | > 20 | <1.90 | 0.30 | 129 ± 11 | 15.2 ± 1.1 |  |  |  | 
O=c1ccc2ccccc2o1 [Coumarin, reference compound] | 12.9 ± 0.5 | 64.4 ± 21.8 | 0.20 | <1.83 | > 7 | 50.7 ± 5.7 | 0.25 |  |  | 

Reference: paper PMC8851253 (Heliyon, 2022)
